LYP act: increases human PTPN22 phosphatase activity; 96,000 compounds, 0.11% hits; recombinant LYP, DiFMUP fluorescence; 0 = plate median, 100 = signal doubled; AID 697; activation, % at 2 µM; Q9Y2R2;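 active = activation at 2 µM above a set limit, the mean plus 5 SD, cut at about 37% in these data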
HIV Rev-RRE inh: disrupts HIV-1 Rev binding to RRE RNA; Rev peptide-RRE RNA binding, FRET; AID 704; 97,000 compounds, 0.79% hits; inhibition, % at 8 µM; P05866;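 active = inhibition above the screen-wide mean plus 3 SD, cut at about 35% in these data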;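 note: 0% = median DMSO wells and 100% = median Neomycin B control wells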
Target sequence (P05866 whole entry, looked up): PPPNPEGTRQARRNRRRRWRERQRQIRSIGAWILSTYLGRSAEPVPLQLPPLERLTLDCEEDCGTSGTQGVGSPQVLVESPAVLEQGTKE
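Probe or stimulus: fluorescein-Rev peptide as binding partner; assay system: Cy5-tagged RRE RNA duplex with fluorescein-tagged Rev peptide; timing: 5 min compound–RNA preincubation, then 15 min with peptide, 25 °C; medium: HEPES pH 7.5 buffer with KCl, MgCl2, NaCl and EDTA; signal: fluorescein-to-Cy5 FRET, 480 nm excitation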
PLK1 PBD inh: blocks phosphopeptide binding to human Plk1 polo box domain; Plk1 PBD phosphopeptide binding, fluorescence polarization; AID 693; inhibition, %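 (tested at about 20 µM)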; 97,000 compounds, 0.13% hits; in the data active = inhibition above about 34%, passing the limit was not always enough
PLK1 kinase inh: PLK1 (human) kinase inhibition | P53350 | AID 619 | inhibition, % at 10 µM | recombinant PLK1 kinase, TR-FRET peptide phosphorylation | 97,000 compounds, 0.53% hits;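 active = inhibition of 50% or more in the single-concentration screen; inactive = inhibition below 50%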;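 note: 0% = DMSO max control and 100% = H-89 dihydrochloride min control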
EphB4 antag: blocks human EphB4 binding to ephrin-B2. inhibition, % at 7 µM. AID 720. 97,000 compounds, 0.15% hits. EphB4 LBD / TNYL-RAW-Alexa532 peptide, fluorescence polarization;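 active = inhibition above the screen-wide mean inhibition plus 3 SD, cut at about 15% in these data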;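 note: 0% = DMSO wells and 100% = excess unlabeled TNYL-RAW peptide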
PTPN22 inh 2: blocks human PTPN22 phosphatase activity | AID 640 | inhibition, % at 2 µM | Q9Y2R2 | recombinant LYP catalytic domain, DiFMUP fluorescence | 96,000 compounds, 0.21% hits;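 active = inhibition at 2 µM at or above a set limit, the screen mean plus 3 SD, cut at about 24% in these data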;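 note: 0% = DMSO with enzyme and 100% = enzyme fully blocked by orthovanadate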
Active calls of the source: *; / = not tested or not shown; [ ] = remark or other dose. Rows were chosen to be rich in hits. Some 2% of all compounds tested hit in one or more screens of this group.

SMILES	LYP act	HIV Rev-RRE inh	PLK1 PBD inh	PLK1 kinase inh	EphB4 antag	PTPN22 inh 2
COc1ccccc1C(=O)N1CCN(c2ccccn2)CC1	-6	-3	-5	-3	-16	5
CC(=O)Nc1ccc(SCC(=O)OCC(=O)NC(=O)NCc2ccco2)cc1	6	7	-13	-7	16*	-5
COc1ccccc1NC(=O)c1sc2nc(Cc3ccccc3)cc(C(F)(F)F)c2c1N	-14	44*	8	-9	5	14
CC1CCCCN1C(=O)Cn1nnc(-c2cccnc2)n1 (stereo not given)	12	38*	0	-9	2	-8
Nc1nc(SCC(=O)Nc2ccccc2Sc2ccccc2)n[nH]1	4	1	-21	-3	-1	-3
CC1CCN(C(=O)CCNC(=O)Cn2cnc3sc4c(c3c2=O)CCCC4)CC1	-9	6	-1	1	1	6
CCOC(=O)c1cnc(SC)nc1Oc1cccc(NS(=O)(=O)c2ccc(C)cc2)c1	4	12	-6	-15	-3	-6
Cc1oc(-c2ccccc2F)nc1CS(=O)CC(=O)NCc1cccs1 (stereo not given)	/	1	-6	62*	2	/
N#C/C(=C\N1CCOCC1)c1ccccc1	-6	2	-15	-4	-2	7
O=C(Nc1ccc2c(c1)OCO2)C1Cc2ccccc2CN1S(=O)(=O)c1cccs1 (stereo not given)	1	7	22	-3	9	-2
Cc1cccc(OCc2nc(C#N)c(N3CC(C)CC(C)C3)o2)c1 (stereo not given)	/	13	9	61*	1	/
CCOC(=O)c1sc2nc(C)c3c(c2c1N)CC(C)(C)OC3	11	11	-9	-17	15*	-12
N#C/C(=C\c1ccc(Cl)cc1)c1nc2ncccc2[nH]1	1	6	34	14	1	5
COc1ccc(NC(=O)CN2CCC(C(N)=O)(N3CCCCC3)CC2)cc1	-9	6	-9	-2	2	6
CC(=O)NCCCc1c[nH]c2ccc(Cl)cc12	-10	2	-18	-12	-10	9
CCOc1ccc(-c2nc(CSCC(=O)N3CCN(c4cccc(OC)c4)CC3)c(C)o2)cc1	/	-2	-5	64*	2	/
CCN(CC)c1ccc(N2C(=O)/C(=C/c3cccs3)SC2=S)cc1	1	5	-22	-7	-5	-4
O=C(Nc1ccc2oc(-c3ccc4ccccc4c3)nc2c1)c1ccc2c(c1)OCCO2	-29	6	-11	-9	-9	31*
Cc1[nH]nc2c1C1(CCC(c3ccccc3)CC1)C(C#N)=C(N)O2 (stereo not given)	4	11	-35	60*	4	-5
CN(C1CCCCC1)S(=O)(=O)c1ccc2c(c1)c(=O)c(C(=O)NCCN1CCCC1)cn2C	/	10	-1	62*	0	/
C#CCn1c(=NC(=O)CN2C(=O)CCC2=O)sc2cccc(C)c21	/	-2	-39	62*	-2	/
CCCc1nnc(NC(=O)CCCC(=O)O)s1	8	0	25	-2	-6	-3
N#C/C(=C/c1ccc(N2CCOCC2)o1)c1ccc(Br)cc1	3	123*[fluorescence artefact?]	-171	-16	-11	-2
Nc1c(C(=O)c2ccccc2)sc2snc(SCC(=O)c3ccccc3)c12	-4	78*	-47	21	2	8
CC(C)OC(=O)c1cccnc1SCc1cc(=O)n2ccccc2n1	34	1	12	3	-5	-38
SMILES	LYP act	HIV Rev-RRE inh	PLK1 PBD inh	PLK1 kinase inh	EphB4 antag	PTPN22 inh 2
O=C(CCNS(=O)(=O)c1cccs1)Nc1nccs1	6	6	10	19	-2	-8
O=C(O)C1C2C=CC3(CN(Cc4ccco4)C(=O)C13)O2 (stereo not given)	/	6	2	58*	-3	/
Cn1c(NCCc2ccccc2)cc(=O)n(C)c1=O	1	6	-11	-10	1	-4
N#C/C(=C\c1cc([N+](=O)[O-])c(N2CCOCC2)cc1N1CCOCC1)c1nc2ccccc2[nH]1	5	7	13	-10	0	-7
CC(=Nc1ccc(C)cc1)c1sc2ccccc2c1O	2	44*	-59	-6	9	2
COc1ccc(C2C(C(=O)c3cccs3)=C(O)C(=O)N2c2nnc(C)s2)cc1OC (stereo not given)	4	107*[fluorescence artefact?]	7	-8	-10	-4
c1cncc(-c2noc(CC3CCCCC3)n2)c1	1	6	0	1	3	-2
COc1ccc2c(C)cc(SCC(=O)N3CCOCC3)nc2c1	1	60*	-81	-6	-6	-5
O=C(CC1C(=O)NCCN1C(=O)Nc1ccccc1)Nc1ccc2c(c1)OCO2 (stereo not given)	2	11	8	-6	3	-5
CC1CCN(c2cc(N)c(Cl)cc2[N+](=O)[O-])CC1	8	1	3	-9	-2	-4
Cc1ccccc1OCC(=O)Nc1ccccc1-c1ccccc1	/	/	/	-5	/	/
COc1ccc(-n2cnc3c(cnn3CCC#N)c2=N)cc1	-9	12	17	-5	2	9
COc1ccc(-c2noc(CSc3nc4ccccc4c(=O)n3-c3ccc(C)cc3)n2)cc1	6	13	-2	-23	14	-7
O=c1[nH]c2cc(Br)cnc2nc1/C=C(\O)c1ccc(F)cc1	-10	60*	-31	-7	2	8
COc1ccc(-c2ccc(C3C(C#N)=C(N)Oc4n[nH]c(C)c43)o2)cc1 (stereo not given)	6	52*	-13	36	9	-3
CCCCSc1nnc(-c2c[nH]c3ccccc23)n1C	/	7	-18	69*	2	/
Cc1nc2ccc(NC(=O)c3ccc(F)c(S(=O)(=O)N4CCOCC4)c3)cc2s1	5	4	-14	-7	-3	-1
COC(=O)C(O)(CC(=O)Nc1ccccc1OC)C(F)(F)F (stereo not given)	4	10	-8	-3	6	-5
COC(=O)c1cc2c(C)cc3ccc(C)cn3c-2c1C(=O)OC	8	36*	-19	-13	-1	-11
CN(C)c1ccc(/C=C/C(O)=C2/C(=O)N(C)C3(C)CC2c2ccccc2O3)cc1 (stereo not given)	-1	121*[fluorescence artefact?]	-54	-20	4	-1
Cc1oc(-c2ccccc2)nc1CS(=O)CC(=O)N1CCc2ccccc2C1 (stereo not given)	/	7	33	66*	-2	/
CCOC(=O)C1=C(CSc2nc3c(cc2C#N)CN(C)CC3)OC(N)=C(C#N)C1c1ccc(F)cc1 (stereo not given)	4	57*	-42	6	1	-5
COc1ccc2c(C)cc(N3CCOCC3)nc2c1	12	11	-9	-2	7	-10

Screening results from PubChem.
